Test results: ChEMBL document CHEMBL1123858, “Synthesis and gastrointestinal pharmacology of a 3E,5Z diene analogue of misoprostol” (1987)

Assays:
[1] = system: Canis familiaris; experiment: Tested for gastric antisecretory activity in histamine-stimulated Heidenhain pouch dogs by intravenous administration; type: functional; settings: Canis lupus familiaris, Stomach
[2] = organism: Canis familiaris; experiment: Activity ratio ED50 of diarrhea to ED50 of antisecretory in histamine -stimulated gastric fistula dogs; type: functional, Canis lupus familiaris, Stomach
Method in brief: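 Ratio of the 8-h rat diarrhea ED50 to the dog antisecretory ED50. Diarrhea: fasted (24 h) male Charles River rats (210–230 g; n = 6–12) given logarithmically graded oral doses and scored all-or-none hourly to 8 h, with ED50 from a maximum-likelihood logistic model. Antisecretory ED50: intragastric dosing in histamine-infused gastric fistula dogs, from 4-h acid output.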

[3] = system: Canis familiaris; experiment: Tested for gastric antisecretory activity in histamine-stimulated gastric fistula dogs by intragastric administration; type: functional; settings: Canis lupus familiaris, Stomach, po
Method in brief: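 Conscious adult female beagles (6–12 kg) with simple gastric fistulas, fasted 18 h. After a 30-min basal period, drug given intragastrically via dosing plug with cannula closed 30 min, then histamine infused at 15 µg kg-1 h-1. Juice collected every 30 min for 4 h and titrated with 0.1 N NaOH to pH 7.0. ED50 is 50% inhibition of 4-h total acid output, from three-dose curves.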

[4] = system: Canis familiaris; experiment: Tested for relative antisecretory potency in histamine-stimulated gastric fistula dogs by intragastric administration; value ranges from (0.13-0.48); type: functional; settings: Canis lupus familiaris, Stomach, po
Method in brief: (§1)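 Gastric fistula beagles given drug intragastrically, then histamine infused at 15 µg kg-1 h-1. Total acid output collected over 4 h by NaOH titration to pH 7.0, and percent inhibition curves built. Relative antisecretory potency and its limits were computed by bioassay statistical analysis of these dose-response data.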

[5] = system: Canis familiaris; experiment: Tested for relative antisecretory potency in histamine-stimulated gastric fistula dogs by intragastric administration; type: functional; settings: Canis lupus familiaris, Stomach, po; method in brief: as §1
[6] = system: Canis familiaris; experiment: Tested for relative antisecretory potency in histamine-stimulated gastric fistula dogs by intragastric administration; value ranges from (0.53-1.76); type: functional; settings: Canis lupus familiaris, Stomach, po; method in brief: as §1

## CCCCC(C)(O)C/C=C/[C@H]1[C@H](O)CC(=O)[C@@H]1CC#C/C=C/CC(=O)OC (stereo not given in full)
[1]
  ED50: > 1 µg/kg

## CCCCC(C)(O)C/C=C/[C@H]1[C@H](O)CC(=O)[C@@H]1CCCCCCC(=O)OC (stereo not given in full) [MISOPROSTOL]
[2]
  Ratio: 1364
[3]
  ED50: 0.28 µg/kg
[4]
  relative potency: 0.26

## CCCCC(C)(O)C/C=C/[C@H]1[C@H](O)CC(=O)[C@@H]1C/C=C\C=C\CC(=O)OC (stereo not given in full)
[2]
  Ratio: 1638
[3]
  ED50: 0.08 µg/kg
[5]
  relative potency: 1

## CCCCC(C)(O)C/C=C/[C@H]1[C@H](O)CC(=O)[C@@H]1C/C=C\C=C/CC(=O)OC.CCCCC(C)(O)C/C=C/[C@H]1[C@H](O)CC(=O)[C@@H]1C/C=C\C=C\CC(=O)OC (mixture of isomers)
[2]
  Ratio: 8025
[6]
  relative potency: 0.95
[3]
  ED50: 0.08 µg/kg
